Experiment [1] concerns rhinovirus A2. Briefly: Broad spectrum antiviral activity was evaluated against HRV-2. Format: functional, organism-based, human rhinovirus2. Conditions: Rhinovirus A.
Experiment [2] has as its system rhinovirus A16. Description: Broad spectrum antiviral activity was evaluated against HRV-16. The following applies: Rhinovirus A. The format is functional, organism-based.
Experiment [3] concerns Poliovirus 1. Description: Broad spectrum antiviral activity was evaluated against PV1. Conditions: Enterovirus C. The format is functional, organism-based.
For experiment [4], the system named is rhinovirus B14. Description: (§1) Cytopathic effect was evaluated against rhino virus usingCPE/XTT assay. The format is functional, human rhinovirus14. The procedure, abridged:
(§2)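 HeLa cells were seeded at 10 000 per well in medium 199 with 5% FBS and grown overnight at 37 °C. Surviving cells were read with XTT (0.4 mg/mL) plus PMS after 3-4 h at 37 °C. IC50 (CPE inhibition) and TC50 (versus a no-drug, no-virus control) came from the linear portion of the dose–response curves.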
(In general: Damage to the host cells serves as the signal in cytopathic effect assays.)

Experiment [5] concerns Coxsackievirus A21. Briefly: Broad spectrum antiviral activity was evaluated against coxsackievirus A21 mouse muscle adapted (CA21M). Format: functional, organism-based. Conditions: Enterovirus C, Muscle tissue.
Experiment [6] relates to rhinovirus B14. Description: (§3) Antiviral activity was evaluated against rhino virus using PRA assay. Format: functional, organism-based, human rhinovirus14. Conditions: Rhinovirus B. The method, boiled down: (§4)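 Rhinovirus 14 was adsorbed for 1 h at room temperature onto confluent H-HeLa monolayers grown in medium 199 with 10% FBS. Cells were overlaid with agarose and growth medium (5% FBS) containing compound in DMSO (final DMSO 0.01%), then held at 37 °C under CO2 until plaques appeared in DMSO controls. Plates were formalin-fixed, crystal-violet stained and plaques counted, with duplicate wells averaged. IC50/IC90 were computed by Reed–Muench.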

Experiment [7] relates to Coxsackievirus A21. Description: Broad spectrum antiviral activity was evaluated against CA21C. The format is functional, organism-based. Conditions: Enterovirus C.
For experiment [8], the system named is Human rhinovirus 1A. Briefly: Broad spectrum antiviral activity was evaluated against HRV-1A. The format is functional, organism-based, human rhinovirus1a.
In experiment [9] the test system is Coxsackievirus B3. Description: Broad spectrum antiviral activity was evaluated against CB3. Format: functional, organism-based, and coxsackievirus b3. Conditions: Enterovirus B.
Experiment [10] concerns Human rhinovirus sp. The description is as §1. Format: functional, human rhinovirus14. The method, boiled down:
as §2

The test system of experiment [11] is Human rhinovirus sp. The description is as §3. Format: functional, organism-based, human rhinovirus14. The procedure, abridged:
as §4

Converted amounts (≈) assume the structure as drawn. Where only a bound is given, the exact number is not on record here.

Our source for the IC50 and TC50 values is ChEMBL document CHEMBL1145116, “Imidazo[1,2-b]pyridazines, novel nucleus with potent and broad spectrum activity against human picornaviruses: design, synthesis, and biological evaluation” (J Med Chem, 2003).

Usually IC50 stands for the concentration that gives 50% inhibition. A higher IC50 goes with weaker potency.

In the case of `Nc1nc2ccc(/C(=N/O)c3ccccc3)nn2c1-c1ccccc1`, the IC50 in experiment [1] stood at 0.03 µg/mL (≈ 0.0911 µM); in [2] it was 0.06 µg/mL (≈ 0.182 µM); in [3] it was 0.04 µg/mL (≈ 0.121 µM); in [5] it was 0.02 µg/mL (≈ 0.0607 µM); in experiment [6], 0.04 µg/mL (≈ 0.121 µM); in experiment [7], 0.04 µg/mL (≈ 0.121 µM). Further, the half-maximal inhibitory concentration (IC50) in experiment [8] and in experiment [9] was 0.05 µg/mL (≈ 0.152 µM) each time. Further, the TC50 in experiment [4] was over 10 µg/mL.
Turning to `CNC(=O)/C=C(\c1ccccc1)c1ccc2nc(N)c(-c3ccc(F)cc3)n2n1`, in experiment [4], the TC50 is 4.06 µg/mL (≈ 10.5 µM). The compound also registered an IC50 in experiment [6] of 0.11 µg/mL (≈ 0.284 µM).
`CNC(=O)/C=C(\c1ccc(C)cc1)c1ccc2nc(N)c(-c3ccc(F)cc3)n2n1`: the TC50 in experiment [4] is over 10 µg/mL. The same compound displayed an IC50 in experiment [6] of 0.23 µg/mL (≈ 0.573 µM).
The compound `CNC(=O)/C=C(/c1ccc(C)cc1)c1ccc2nc(N)c(-c3ccc(F)cc3)n2n1` registered a TC50 in experiment [4] of over 10 µg/mL. Moreover, the IC50 in [6] was over 10 µg/mL.
In [10], `Nc1nc2ccc(/C(=N/O)c3ccccc3)nn2c1-c1ccc(F)cc1` returned a TC50 of over 10 µg/mL. This compound also came in with a 50% inhibitory concentration (IC50) in experiment [11] of 0.05 µg/mL (≈ 0.144 µM).
For `CNC(=O)/C=C(/c1ccccc1)c1ccc2nc(N)c(-c3ccc(F)cc3)n2n1`, in [6], the IC50 was over 10 µg/mL.
Consider `CCOC(=O)/C=C(\c1ccccc1)c1ccc2nc(N)c(-c3ccc(F)cc3)n2n1`, for which the IC50 in [6] was over 10 µg/mL.
The compound `Nc1nc2ccc(C(=O)c3ccccc3)nn2c1-c1ccccc1` registered an IC50 in experiment [11] of 7.19 µg/mL (≈ 22.9 µM).
Same read-out and setting: the result for `CC(C)S(=O)(=O)n1c(N)nc2ccc(/C(=N/O)c3ccccc3)cc21` [ENVIROXIME] reads 0.05 µg/mL (≈ 0.139 µM).
For `CNC(=O)/C=C(\c1ccc(OC)cc1)c1ccc2nc(N)c(-c3ccc(F)cc3)n2n1`, the TC50 in experiment [4] is over 10 µg/mL. In addition, the IC50 in [6] is 0.6 µg/mL (≈ 1.44 µM).
In experiment [4], `CNC(=O)/C=C(/c1ccc(OC)cc1)c1ccc2nc(N)c(-c3ccc(F)cc3)n2n1` returned a TC50 of over 10 µg/mL. Also, half-maximal inhibition in [6] (IC50) required 4.2 µg/mL (≈ 10.1 µM).
The compound `Nc1nc2ccc(/C(=N/Nc3ccccc3)c3ccccc3)nn2c1-c1ccc(F)cc1` displayed a TC50 in experiment [4] of over 10 µg/mL. This compound had an IC50 in experiment [6] of over 10 µg/mL.
